# Source: PubChem BioAssay (Sanford-Burnham Center for Chemical Genomics)
# Sampled rows, rich in hits. Any-hit rate of the full collection: about 1.7%.
# SUMO1 PPI mod – modulators of SUMO1 protein-protein interactions, primary screen, biochemical, uHTS | Small ubiquitin-related modifier 1 (Homo sapiens), P63165 | SUMO1 binding to a labelled peptide, TR-FRET, 1 h | inhibition, % at 20 µM | 360,000 tested, 0.33% active | AID 602429, 2012; in the data active = inhibition above about 37%
# Scp1 inh – Scp-1 phosphatase inhibitors, primary screen, biochemical, colorimetric, uHTS | 340,000 tested, 0.88% active | inhibition, % at 20 µM | Carboxy-terminal domain RNA polymerase II polypeptide A small phosphatase 1 (Homo … | Recombinant Scp1, phosphopeptide, malachite green phosphate absorbance | AID 493091, 2011;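 active = inhibition above about 50% at 20 µM, limit read from the data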;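 also: plate controls were DMSO wells with enzyme for no effect and wells lacking enzyme for full effect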
#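 Test system: SCP-1 phosphatase catalytic domain, residues 76-261; measured by: colorimetric phosphate reagent with accelerator and stabiliser, absorbance at 630 nm; timing: enzyme reaction 45 min at room temperature, colour 5 min, stabilisation 30 min; also added: Phosphorylated 17-residue peptide substrate; compound dosing: one concentration, 20 µM, with 1.0% DMSO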
# STEP block – STEP phosphatase inhibitors, primary screen, biochemical, fluorescence intensity, uHTS; 360,000 tested, 0.25% active; inhibition, % at 20 µM; recombinant STEP, OMFP fluorogenic substrate; Tyrosine-protein phosphatase non-receptor type 5 (Homo sapiens), P54829;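 active = inhibition at 20 µM, scaled per plate between control wells, above about 37%, limit read from the data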;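 also: 0% = DMSO with enzyme and substrate and 100% = substrate only without enzyme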
#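 System: isolated STEP enzyme; schedule: 20 min enzyme reaction at room temperature, protected from light; medium: Bis-Tris buffer pH 6.0, 2.5 mM DTT, 0.005% Tween 20; signal: fluorescence, 480/540 nm; dosing: single compound dose of 20 µM, 1% DMSO final; also added: OMFP substrate, 25 µM final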
# LMPTP block – LMPTP phosphatase inhibitors, primary screen, biochemical, fluorescence intensity, uHTS; Low molecular weight phosphotyrosine protein phosphatase (Homo sapiens), P24666; recombinant LMPTP-A, OMFP fluorogenic substrate; inhibition, % at 20 µM; 360,000 tested, 0.22% active;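 active = compounds that cut the enzyme signal by at least half of the control window in the single-dose screen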;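 also: plate controls were DMSO wells with enzyme plus substrate for no effect and substrate without enzyme for full effect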
#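 material = LMPTP-A | quantity = 0.625 nM enzyme | reagent = OMFP substrate, 400 µM final | buffer or medium = Bis-Tris pH 6.0, DTT, detergent | detection = endpoint fluorescence intensity from OMFP dephosphorylation | dosing = single 20 µM dose | read-out basis = % inhibition relative to no-enzyme and uninhibited control wells | control set = no-enzyme and uninhibited controls | timing = 50 min at room temperature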
# DNMT1 inh – human DNMT1 methyltransferase inhibitors, primary screen, biochemical, molecular beacon, fluorescence, HinP1I cleavage, uHTS; inhibition (reported as % activation of signal), % at 10 µM; 360,000 tested, 0.83% active; DNA (cytosine-5)-methyltransferase 1 (Homo sapiens), P26358; in the data active = inhibition above about 50%
# DNMT1 inh conf – DNMT1 methyltransferase inhibitor retest, confirmation, biochemical, molecular beacon, fluorescence, single concentration; inhibition, % at 10 µM; 2,300 tested, 8% active; DNMT1 molecular beacon HinP1I cleavage; shares compounds with DNMT1 inh;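 active = average inhibition of at least 30% in the single-concentration confirmation test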
# DNMT1 interf – shows spectral interference in the DNMT1 beacon assay. DNMT1 molecular beacon spectral interference counterscreen, fluorescence 485/520. 2,300 tested, 1% active. activation (fluorescence interference), % at 10 µM. shares compounds with DNMT1 inh. AID 602387;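 active = activation of at least 30% at 10 µM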;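 also: DNMT1 catalytic domain with a HinP1I cleavage step and a FAM/dabcyl DNA beacon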
# Starred values were filed as active, the others as inactive; . = no result given.
SMILES,SUMO1 PPI mod,Scp1 inh,STEP block,LMPTP block,DNMT1 inh,DNMT1 inh conf,DNMT1 interf
COc1ccc(-n2c(Cc3cccn3C)nnc2SCC(=O)Nc2cccc(OC)c2)cc1,5,-1,2,0,-1,.,.
COc1cc(/C=C2/C(=O)NN(c3ccc(F)cc3)C2=O)cc(Cl)c1O,-44,-6,3,4,5,.,.
CCCCC1(C)OC(=O)C(=Cc2ccc(SC)cc2)C(=O)O1 (stereo unspecified),4,3,-1,0,6,.,.
CCn1c(/C=C/c2c(C)n(CC)c3ccccc23)nc2ccccc2c1=O,-1,-8,-2,0,3,.,.
O=C(CCc1nc2ccccc2c(=O)[nH]1)Nc1nnc(SCc2ccc(Cl)cc2)s1,5,1,2,1,68*,3,-3
CC(OC(=O)c1nc(Cl)ccc1Cl)C(=O)NCc1ccccc1 (stereo unspecified),0,.,-2,-2,-5,.,.
O=C(CSc1nc2ccccc2c2nc3ccccc3n12)NCc1ccco1,6,25,2,6,71*,15,1
COc1ccc(NC(=O)COC(=O)Cn2cnc3ccccc3c2=O)c(OC)c1,2,-12,0,-1,-2,.,.
CC(CNC(=O)c1ccc(C#N)cc1)NC(=O)c1ccc(C#N)cc1 (stereo unspecified),-3,-6,-1,-2,1,.,.
Cc1cccn2c(=O)c3cc(C(=O)NCCC4=CCCCC4)n(C)c3nc12,3,22,2,2,59*,0,-7
CC(C)c1nc2sc3c(=O)[nH]cnc3c2c2c1CCC2,29,0,-2,-1,-4,.,.
O=C(COC(=O)C12CC3CC(CC(C3)C1)C2)Nc1ccc([N+](=O)[O-])cc1Cl,-8,-1,2,1,72*,3,5
O=C(CSc1ccc2nnc(CCNC(=O)c3ccccc3)n2n1)NCc1ccc(F)cc1,-1,-2,0,2,-1,.,.
Cc1ccc(C)c(/C(O)=C2/C(=O)C(=O)N(CCN3CCOCC3)C2c2ccco2)c1 (stereo unspecified),0,27,3,-1,83*,2,3
CC(=O)Nc1cccc(OCC(=O)NC(C)c2ccc3ccccc3c2)c1 (stereo unspecified),-4,-10,2,-1,0,.,.
COc1ccc(Cn2c(-c3ccc(C)cc3)nc3c(c(=O)c4ccccc4n3C)c2=O)cc1,5,2,2,11,83*,2,4
O=c1c2ccccc2ncn1-c1cccc(Br)c1,-4,-13,0,-2,-1,.,.
Cc1cc([N+](=O)[O-])nn1CC(=O)N/N=C/c1ccc(O)cc1O,-8,-14,-1,-1,-3,.,.
COc1ccc2c(CC(=O)OCC(=O)Nc3cccc(C)c3)coc2c1,3,5,0,2,50*,11,5
O=C(CN1C(=O)/C(=C\c2ccc(F)cc2)Oc2ccccc21)NCc1ccco1,-1,-5,1,-1,52*,2,4
O=c1c2c(nc3nc(Cc4ccccc4)[nH]n13)CCC2,-1,-6,-4,0,61*,2,3
O=C(Nc1cccc(Cl)c1)c1cc2c(=O)n3ccccc3nc2s1,6,-8,2,24,62*,7,18
COc1ccccc1N1CCN(/N=C/c2ccc([N+](=O)[O-])cc2)CC1,-26,4,3,0,-3,.,.
Cc1cc(C)n(CCNC(=O)c2cc(COc3c(F)cccc3F)on2)n1,2,0,-2,-1,1,.,.
O=C(O)CSc1ncnc2sc(-c3ccccc3)cc12,-12,0,-3,0,-1,.,.
SMILES,SUMO1 PPI mod,Scp1 inh,STEP block,LMPTP block,DNMT1 inh,DNMT1 inh conf,DNMT1 interf
COc1ccc(OC)c(-n2c(SCC(=O)Nc3cccc(S(N)(=O)=O)c3)nc3ccccc3c2=O)c1,3,-4,13,1,67*,2,2
COc1ccc2nc(C)cc(SCC(=O)Nc3c(C)cc(C)cc3C)c2c1,-3,-4,2,25,55*,4,-1
O=C1/C(=C/c2ccco2)Oc2c1ccc(O)c2CN1CCCCC1,0,14,1,16,79*,15,11
CC1=CC(=NOS(=O)(=O)c2ccc(C)cc2)CC(C)(C)C1,1,.,-2,-1,-1,.,.
CCOC(=O)/C=c1/s/c(=C/c2ccc3cc(OC)ccc3c2)c(=O)n1CC(=O)NCC1CCCO1 (stereo unspecified),-3,-7,-7,2,54*,2,-2
O=[N+]([O-])c1cccc(/C=C/c2nc(C=Nc3ccc4ccccc4c3)c(O)o2)c1,0,1,-1,9,53*,0,-4
O=C(O)/C(=C\c1cccc(F)c1)c1ccc(S(=O)(=O)N2CCCCC2)s1,0,40,0,0,33,.,.
COc1ccc(Cl)cc1-c1cc(C(=O)NCc2cccc(C(F)(F)F)c2)[nH]n1,2,.,-2,3,58*,1,1
Cc1cc(=O)oc2cc(NC(=O)c3ccccc3OC(F)F)ccc12,1,-4,0,1,-9,.,.
O=C(NCCCN1CCCC1=O)c1ccc(NS(=O)(=O)c2cccc([N+](=O)[O-])c2)cc1,-21,-3,2,0,1,.,.
O=C(Cc1cccs1)Nc1ccc(S(=O)(=O)Nc2ncccn2)cc1,10,25,-3,6,68*,13,0
O=C(Cn1cc(COc2ccc(Br)cc2[N+](=O)[O-])nn1)c1ccc(O)cc1,-11,-2,0,1,51*,8,-3
CCS(=O)(=O)Nc1cc2c3c(c1)CCC(=O)N3CCC2,0,-2,-1,-1,3,.,.
O=C(Nc1ccc(N2CCCC2)cc1)c1ccc([N+](=O)[O-])cc1Cl,-10,1,1,36,74*,1,-2
COc1cccc(N(C(=O)Cn2nnc(-c3ccc(Cl)cc3)n2)C(C(=O)NCC2CCCO2)c2ccc(C)cc2)c1 (stereo unspecified),2,-3,0,0,59*,2,0
COc1ccc(-n2c(SCC(=O)N3CCc4ccccc43)nnc2-c2c[nH]c3ccccc23)cc1,2,-6,5,0,67*,-3,-5
Cc1ccc(-n2nc3ccc(NC(=O)/C=C/c4ccco4)cc3n2)cc1,6,38,7,8,104*,18,4
